Measured values taken from ChEMBL document CHEMBL1122172, “Syntheses and diuretic activity of 1,2-dihydro-2-(3-pyridyl)-3H-pyrido[2,3-d]pyrimidin-4-one and related compounds” (1982).
Values joined by “and” are separate entries in the source; they are usually repeats but may differ in a detail not shown here. Equal entries are not always repeated.

Experiments:
Format in all cases: functional, Urine
[1] = test system: Rattus norvegicus; assay: Total Cl- milliequivalents excretion in diuretic test at the dose of 150 mg/kg
[2] = test system: Rattus norvegicus; assay: Total Na+ milliequivalents excretion in diuretic test at the dose of 150 mg/kg
[3] = test system: Rattus norvegicus; assay: Diuretic activity by measuring the urinary output at the dose of 150 mg/kg
Procedure, shortened: (§1)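 Groups of eight male Sprague–Dawley-derived rats, fasted 18 h with water ad libitum, received oral doses by dosing needle in 5% acacia–isotonic saline; the vehicle served as control. Rats were placed in metabolism cages with no food or water, and urine was collected for 5 h. Bladders were then emptied by pulling at the tail base (modified Lipschitz method).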

[4] = test system: Rattus norvegicus; assay: Total K+ milliequivalents excretion in diuretic test at the dose of 150 mg/kg
[5] = test system: Rattus norvegicus; assay: Total K+ milliequivalents excretion in diuretic test at the dose of 25 mg/kg
Procedure, shortened: (§2)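 Male Sprague–Dawley rats (195–225 g) were fasted and deprived of water for 18 h. The compound was given orally, dissolved in 25 mL/kg saline; controls got saline alone. Groups of eight were housed as pairs in metabolism cages. Urine volume was read at 2 and 5 h, with total Na+, Cl− and K+ mequiv excreted. Values are mean ± SEM, N = 8.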

[6] = test system: Rattus norvegicus; assay: Total Cl- milliequivalents excretion in diuretic test at the dose of 75 mg/kg
[7] = test system: Rattus norvegicus; assay: Total Na+ milliequivalents excretion in diuretic test at the dose of 25 mg/kg; procedure, shortened: as §2
[8] = test system: Rattus norvegicus; assay: Diuretic activity by measuring the urinary output at the dose of 75 mg/kg; procedure, shortened: as §1
[9] = test system: Rattus norvegicus; assay: Diuretic activity by measuring the urinary output at the dose of 25 mg/kg; procedure, shortened: as §2
[10] = test system: Rattus norvegicus; assay: Total Cl- milliequivalents excretion in diuretic test at the dose of 25 mg/kg; procedure, shortened: as §2
[11] = test system: Rattus norvegicus; assay: Total K+ milliequivalents excretion in diuretic test at the dose of 75 mg/kg
[12] = test system: Rattus norvegicus; assay: Total Na+ milliequivalents excretion in diuretic test at the dose of 75 mg/kg
[13] = test system: Rattus norvegicus; assay: Diuretic activity by measuring the urinary output at the dose of 50 mg/kg; procedure, shortened: as §1
[14] = test system: Rattus norvegicus; assay: Total K+ milliequivalents excretion in diuretic test at the dose of 50 mg/kg
[15] = test system: Rattus norvegicus; assay: Total Na+ milliequivalents excretion in diuretic test at the dose of 50 mg/kg
[16] = test system: Rattus norvegicus; assay: Total Cl- milliequivalents excretion in diuretic test at the dose of 50 mg/kg
[17] = test system: Rattus norvegicus; assay: Diuretic activity by measuring the urinary output at the dose of 40 mg/kg; procedure, shortened: as §1
[18] = test system: Rattus norvegicus; assay: Diuretic activity by measuring the urinary output at the dose of 20 mg/kg; procedure, shortened: as §1
[19] = test system: Rattus norvegicus; assay: Total Na+ milliequivalents excretion in diuretic test at the dose of 3 mg/kg
Procedure, shortened: (§3)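 Oral dosing was in 25 mL/kg saline to male Sprague–Dawley rats (195–225 g) after 18 h without food or water, with saline-only controls. Groups of eight were kept two per metabolism cage. Urinary Na+, Cl− and K+ were reported as total mequiv excreted, with electrolyte analysis done externally. Values are mean ± SEM of two rats per cage, N = 8.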

[20] = test system: Rattus norvegicus; assay: Diuretic activity by measuring the urinary output after 2 hr at the dose of 9 mg/kg
Procedure, shortened: (§4)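 Male Sprague–Dawley rats (195–225 g) were fasted and deprived of water for 18 h, then dosed orally with compound dissolved in 25 mL/kg saline. Controls got 25 mL/kg saline alone. Groups of eight were used, housed two rats per metabolism cage right after dosing. Urine volume was collected at 2 h and 5 h after dosing. Values are mean ± SEM per cage pair, N = 8.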

[21] = test system: Rattus norvegicus; assay: Total K+ milliequivalents excretion in diuretic test at the dose of 12 mg/kg; procedure, shortened: as §2
[22] = test system: Rattus norvegicus; assay: Total K+ milliequivalents excretion in diuretic test at the dose of 3 mg/kg; procedure, shortened: as §3
[23] = test system: Rattus norvegicus; assay: Total Na+ milliequivalents excretion in diuretic test at the dose of 27 mg/kg; procedure, shortened: as §3
[24] = test system: Rattus norvegicus; assay: Total K+ milliequivalents excretion in diuretic test at the dose of 1 mg/kg; procedure, shortened: as §2
[25] = test system: Rattus norvegicus; assay: Diuretic activity by measuring the urinary output after 2 hr at the dose of 27 mg/kg; procedure, shortened: as §4
[26] = test system: Rattus norvegicus; assay: Total Cl- milliequivalents excretion in diuretic test at the dose of 27 mg/kg; procedure, shortened: as §3
[27] = test system: Rattus norvegicus; assay: Diuretic activity by measuring the urinary output after 5 hr at the dose of 9 mg/kg; procedure, shortened: as §4
[28] = test system: Rattus norvegicus; assay: Total Na+ milliequivalents excretion in diuretic test at the dose of 9 mg/kg; procedure, shortened: as §3
[29] = test system: Rattus norvegicus; assay: Diuretic activity by measuring the urinary output after 5 hr at the dose of 27 mg/kg; procedure, shortened: as §4
[30] = test system: Rattus norvegicus; assay: Diuretic activity by measuring the urinary output after 2 hr at the dose of 1 mg/kg; procedure, shortened: as §2
[31] = test system: Rattus norvegicus; assay: Total Na+ milliequivalents excretion in diuretic test at the dose of 1 mg/kg; procedure, shortened: as §2
[32] = test system: Rattus norvegicus; assay: Diuretic activity by measuring the urinary output after 5 hr at the dose of 12 mg/kg; procedure, shortened: as §2
[33] = test system: Rattus norvegicus; assay: Diuretic activity by measuring the urinary output after 2 hr at the dose of 3 mg/kg; procedure, shortened: as §4
[34] = test system: Rattus norvegicus; assay: Total Cl- milliequivalents excretion in diuretic test at the dose of 12 mg/kg; procedure, shortened: as §2
[35] = test system: Rattus norvegicus; assay: Total Cl- milliequivalents excretion in diuretic test at the dose of 1 mg/kg; procedure, shortened: as §2
[36] = test system: Rattus norvegicus; assay: Diuretic activity by measuring the urinary output after 2 hr at the dose of 12 mg/kg; procedure, shortened: as §2
[37] = test system: Rattus norvegicus; assay: Total K+ milliequivalents excretion in diuretic test at the dose of 27 mg/kg; procedure, shortened: as §3
[38] = test system: Rattus norvegicus; assay: Total Cl- milliequivalents excretion in diuretic test at the dose of 9 mg/kg; procedure, shortened: as §3
[39] = test system: Rattus norvegicus; assay: Total K+ milliequivalents excretion in diuretic test at the dose of 9 mg/kg; procedure, shortened: as §3
[40] = test system: Rattus norvegicus; assay: Total Cl-mequiv excretion in diuretic test at the dose of 3 mg/kg; procedure, shortened: as §2
[41] = test system: Rattus norvegicus; assay: Total Na+ milliequivalents excretion in diuretic test at the dose of 12 mg/kg; procedure, shortened: as §2
[42] = test system: Rattus norvegicus; assay: Diuretic activity by measuring the urinary output after 5 hr at the dose of 3 mg/kg; procedure, shortened: as §4

Molecule CC1(C(=O)NCc2cccnc2)NC(=O)c2ccccc2N1 (centres undefined) has an Excretion [1] of 1.5 m equiv, an Excretion [2] of 1.4 m equiv and a Control [3] of 120%. The Excretion [4] was 0.5 m equiv.
Molecule O=C1NC(c2ccccc2)Nc2ncccc21 (centres undefined) has an Excretion [5] of 0.5 m equiv, an Excretion [6] of 1.8 m equiv and an Excretion [7] of 1.3 m equiv. It also gave a Control [8] of 146%, a Control [9] of 114% and an Excretion [10] of 1.4 m equiv.
Work on CN(C)C(=O)C1(C)NC(=O)c2ccccc2N1 (centres undefined) yielded an Excretion [1] of 1.4 m equiv, an Excretion [2] of 1.1 m equiv and a Control [3] of 100%. It also gave an Excretion [4] of 0.4 m equiv.
O=C1NC(c2cccnc2)Nc2nccnc21 (centres undefined) was tested, and the Excretion [11] was 0.4 m equiv, the Excretion [6] was 1.2 m equiv and the Control [8] was 97%. The Excretion [12] was 1.2 m equiv.
For Nc1ccc(C2NC(=O)c3cccnc3N2)cc1 (centres undefined), the Control [13] was 128%, the Excretion [14] was 0.5 m equiv and the Excretion [15] was 1.5 m equiv. For the same molecule, the Excretion [16] was 1.5 m equiv.
Molecule O=C1NC(c2cccnc2)Nc2ccccc21 (centres undefined) has an Excretion [5] of 0.4 m equiv, an Excretion [7] of 1 m equiv and a Control [9] of 96%. For the same molecule, the Excretion [10] was 1.1 m equiv.
COC(OC)C1(C)NC(=O)c2ccccc2N1 (centres undefined) showed an Excretion [5] of 0.4 m equiv, an Excretion [7] of 1.2 m equiv and a Control [9] of 118%. The Excretion [10] was 1.2 m equiv.
With O=C1NC(c2ccc([N+](=O)[O-])cc2)Nc2ncccc21 (centres undefined) the Excretion [5] was 0.4 m equiv, the Excretion [6] was 1.7 m equiv and the Excretion [7] was 1.2 m equiv. The Control [8] was 115%, the Control [9] was 110% and the Excretion ([12]; 75 mg/kg) was 1.5 m equiv and 0.6 m equiv. The Excretion [10] was 1.3 m equiv.
NS(=O)(=O)c1cc(C(=O)O)c(NCc2ccco2)cc1Cl [FUROSEMIDE] showed a Control [17] of 517% and a Control [18] of 444%.
NS(=O)(=O)c1cc2c(cc1Cl)NCNS2(=O)=O [HYDROCHLOROTHIAZIDE] was tested, and the Excretion [19] was 2.4 m equiv, the Excretion [20] was 7.5 mL and the Excretion [21] was 0.7 m equiv and 0.6 m equiv. The Excretion [22] was 0.6 m equiv, the Excretion [23] was 2.5 m equiv and the Excretion [24] was 0.6 m equiv. The Excretion [25] was 8.4 mL, the Excretion [26] was 3 m equiv and the Excretion [27] was 14.6 mL. For the same molecule, the Excretion [28] was 2.2 m equiv, the Excretion [29] was 15.1 mL and the Excretion [30] was 7.8 mL. The Excretion [31] was 2 m equiv, the Excretion [32] was 16 mL and 13.9 mL and the Excretion [33] was 8.1 mL. For the same molecule, the Excretion [34] was 2.8 m equiv, the Excretion [35] was 2.5 m equiv and the Excretion [36] was 7.9 mL. For the same molecule, the Excretion [37] was 0.8 m equiv, the Excretion [38] was 2.7 m equiv and the Excretion [39] was 0.6 m equiv. The Excretion [40] was 2.7 m equiv, the Control [9] was 201% and the Excretion [41] was 2.5 m equiv. It also gave an Excretion [42] of 15.8 mL.
